Assay results pooled from the literature.
Each line is one published result; the experiments were not run side by side.
Target: 5-hydroxytryptamine receptor 1A (HTR1A, Homo sapiens, UniProt P08908)
Residues used in one study (P08908 1-422): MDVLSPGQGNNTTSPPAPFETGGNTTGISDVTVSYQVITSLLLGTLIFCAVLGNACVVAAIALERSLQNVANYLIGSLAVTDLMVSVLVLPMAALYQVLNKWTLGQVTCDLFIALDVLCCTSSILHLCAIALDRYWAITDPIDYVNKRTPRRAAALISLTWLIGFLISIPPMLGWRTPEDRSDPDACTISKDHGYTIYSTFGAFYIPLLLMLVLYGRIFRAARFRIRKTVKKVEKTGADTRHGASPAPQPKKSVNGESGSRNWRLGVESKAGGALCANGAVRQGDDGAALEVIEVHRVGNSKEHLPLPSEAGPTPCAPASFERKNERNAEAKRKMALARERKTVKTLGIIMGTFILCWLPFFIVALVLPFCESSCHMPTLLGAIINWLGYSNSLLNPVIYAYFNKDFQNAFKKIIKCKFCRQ

`COCCc1ccc(-c2c(C)nc3c(N4CCOCC4)ccnn23)cn1` has an inhibition of 22.9% (ligand displacement; 10 µM).
The Emax of `CN(C)C(=O)N[C@H]1CC[C@H](CCN2CCN(c3cccc(Cl)c3Cl)CC2)CC1` is reported as 95% (cAMP, agonist, TR-FRET; CHO).
The inhibition of `CNC(=O)Nc1ccc2c(c1)[C@]1(CC2)OC(=O)N(CC(=O)N(Cc2ccc(F)cc2)[C@@H](C)C(F)(F)F)C1=O` is reported as 4.17% (ligand displacement; 10 µM).
The remaining binding of `CCN(CC)CCCC[C@H](NC(=O)[C@H](CC(C)C)NC(=O)[C@H](C)NC(=O)[C@H](Cc1ccccc1)NC(=O)c1ccc(C(C)(C)C)cc1)C(=O)N[C@@H](CO)C(=O)OC` is reported as 81.3% (ligand displacement, radioligand; 10 µM).
The inhibition of `COCc1c(-c2cc3cc(C)cc(OC)c3s2)c2c(N)ncnn2c1CN1CCNC(=O)C1` is reported as 8% (ligand displacement, radioligand; 10 µM).
The inhibition of `CC(C)N1CCC[C@H]1CNC(=O)c1cn(C2CCCC2)c(=O)c2c1c1ccccc1n2C` is reported as 3% (ligand displacement, radioligand; 10 µM).
`CCNCCc1c[nH]c2ccc(OC)cc12` gave an Emax of about 70% (calcium signal, agonist).
The inhibition of `Clc1ccc2c(C3CCN(CCc4c[nH]c5ccccc45)CC3)c[nH]c2c1` is reported as 99% (ligand displacement, radioligand; 10 µM).
